Shown are actives, neighbours in structure and some others; about 2.2% of the full set was active somewhere.
ROMK primary: ROMK potassium channel modulators, primary screen, cell-based, thallium flux, MLSMR library | ATP-sensitive inward rectifier potassium channel 1 (Homo sapiens), P48048 | Tet-inducible ROMK, thallium flux fluorescence; actives lie on both sides | B-score at 10 µM | actives 2% (n = 130,000);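 active = signal ratio slope over the read window, or its plate-corrected B-score, at least 3 SD from the plate mean, either direction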;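 note: B-score of the F/F0 ratio slope over 7 to 12 s after thallium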
G6PDH CS: L. mesenteroides G6PDH inhibitors, counter-screen for G6PDH-coupled screening assays, biochemical, Leuconostoc mesenteroides enzyme | actives 0.12% (n = 200,000) | inhibition, % at 5 µM | Purified L. mesenteroides G6PDH, diaphorase/resazurin coupled fluorescence, 45 min; in the data active = inhibition above about 50%
PMI activator: activators of human PMI, primary screen, biochemical, fluorescence intensity, near-Km mannose 6-phosphate; AID 1214, 2008; purified human PMI, coupled resazurin fluorescence, 20 min; stronger effect = higher value; 1 = vehicle control, 0 substrate-free wells; Mannose-6-phosphate isomerase (Homo sapiens), P34949; actives 0.005% (n = 190,000); activation factor at 20 µM;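 active = activation factor of 2 or more at 20 µM, relative to plate controls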
Target sequence (P34949 whole entry, looked up): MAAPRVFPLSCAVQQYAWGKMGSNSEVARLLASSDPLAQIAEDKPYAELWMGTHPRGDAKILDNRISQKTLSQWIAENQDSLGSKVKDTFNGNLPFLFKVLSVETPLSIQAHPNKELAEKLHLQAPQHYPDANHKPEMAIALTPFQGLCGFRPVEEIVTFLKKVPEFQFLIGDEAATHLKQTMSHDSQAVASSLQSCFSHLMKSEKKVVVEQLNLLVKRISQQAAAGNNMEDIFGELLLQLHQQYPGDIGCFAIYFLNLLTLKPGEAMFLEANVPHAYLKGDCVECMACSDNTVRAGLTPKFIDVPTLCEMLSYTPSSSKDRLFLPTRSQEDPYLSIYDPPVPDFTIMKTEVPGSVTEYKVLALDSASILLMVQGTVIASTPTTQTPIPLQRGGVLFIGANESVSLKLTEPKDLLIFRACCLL
PMI act hi M6P: human PMI activators, high substrate, primary screen, biochemical, fluorescence intensity, near-saturating mannose 6-phosphate. Mannose-6-phosphate isomerase (Homo sapiens), P34949. coupled PMI enzyme assay, resazurin fluorescence, 20 min; stronger effect = higher value; 1 = untreated enzyme, 0 = substrate-free blank. activation factor at 20 µM. actives 0.34% (n = 190,000). AID 1216, 2008;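 active = activation factor of 2 or more at 20 µM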
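Material: human phosphomannose isomerase with PGI, G6PDH, diaphorase coupling enzymes / Reagent: Man-6-P substrate 1.0 mM / Dosing: single compound dose of 20 µM, 1% DMSO final / Incubation: enzyme reaction with compound 20 min at room temperature / Signal: resorufin fluorescence (Ex 544/Em 590 nm) from resazurin via diaphorase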
Diaph act CS: compounds boosting diaphorase resazurin reduction – biochemical, uHTS, resorufin fluorescence, counter-screen for diaphorase-coupled primary assays, primary screen. activation factor at 20 µM. Diaphorase/resazurin coupled assay, 16 min; stronger effect = higher value; 1 = vehicle wells, 0 = NADH-free wells. actives 0.005% (n = 190,000);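 active = diaphorase activity raised at least twofold by the compound at 20 µM; inactive = activation factor below 2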
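Material: Clostridium kluyveri diaphorase, purified enzyme; Quantity: enzyme 0.07 U/mL final; Medium: HEPES pH 7.4 buffer with MgCl2 and Tween 20; Dosing: single compound dose of 20 µM, 1% DMSO final; Schedule: 16 min reaction at room temperature; Measured by: red resorufin fluorescence at 544/590 nm excitation/emission.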
Diaphorase inh: diaphorase inhibitors and chemical oxidizers, primary screen, counter-screen for diaphorase-coupled primary assays, biochemical, uHTS, resorufin fluorescence | inhibition, % at 20 µM | diaphorase resazurin-to-resorufin fluorescence, NADH, 16 min; bacterial (C. kluyveri) enzyme, not human | actives 0.69% (n = 190,000);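 active = primary screen inhibition at 20 µM above a set limit, cut at about 50% in these data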;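 note: plate controls were DMSO with full reaction for no effect and wells lacking NADH for full effect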
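Assay system: diaphorase enzyme from Clostridium kluyveri. Quantity: enzyme working solution with 0.14 U/mL diaphorase. Schedule: reaction incubation of 16 min at room temperature. Technique: resorufin fluorescence, excitation 544 nm, emission 590 nm. Controls: No-NADH positive control and DMSO neutral control.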
ROMK retest: ROMK channel modulator hit retest, confirmation, cell-based, thallium flux, duplicate, resupplied hits | shares compounds with ROMK primary | fluorescence ratio; stronger effect = lower value | normalized thallium flux (F/F0 slope) at 10 µM | actives 54% (n = 3,000) | AID 1917, 2009;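 active = Flux at 10 µM at least 3 SD below or above vehicle control mean in one or both replicates; inconclusive = no clear call, values can overlap the other calls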
* marks the source's active call; other numbers are inactive results; ? = inconclusive; · = no result given.

SMILES	ROMK primary	G6PDH CS	PMI activator	PMI act hi M6P	Diaph act CS	Diaphorase inh	ROMK retest
CC(=O)Nc1cccc(C(=O)/C=C/c2ccc(/C=C/C(=O)c3cccc(NC(C)=O)c3)cc2)c1	·	-26	0.9	1	1	2	·
O=C(O)c1ccc(S(=O)(=O)c2ccc(Sc3ccc(C(=O)O)c(C(=O)O)c3)cc2)cc1	0.054	30	1.2	1.1	0.8	22	·
Clc1ccc(CN2CCC(c3nc4ccc(Cl)cc4[nH]3)CC2)cc1	·	0	1.1	1	0.9	11	0.063*
O=C1CC(c2ccco2)CC2=C1C1c3ccccc3C(=O)N1c1ccccc1N2 (centres undefined)	6.9*	2	0.9	1	0.9	11	0.098*
CC(C)(C)Nc1nc(Cl)nc(NC(C)(C)C)n1	·	8	0.9	1	0.9	6	·
CC1=C/C(=N\NC(=S)NCc2ccccc2)CC1	-0.34	7	0.9	0.9	0.9	9	·
COc1ccc(C(=O)Nc2ccc(C(=O)NCCc3ccc(OC)c(OC)c3)cc2)cc1	3.2*	3	1	1.1	1	0	0.073
Cc1ccc(N2CC(C(=O)OCC(=O)Nc3ccccc3F)CC2=O)cc1 (centres undefined)	0.14	-1	0.9	1	0.9	14	·
Cc1ccc(NC(=O)c2ccc(Nc3c([N+](=O)[O-])cc([N+](=O)[O-])cc3[N+](=O)[O-])cc2)cc1	·	-2	1.2	1	0.9	10	·
CCc1nc2cc3sc(CC)nc3cc2s1	1.1	4	1	1	1	1	·
Cc1cc(C)c(S(C)(=O)=O)c(Oc2cccc(C(F)(F)F)c2)n1	-0.17	16	0.9	0.8	0.9	12	·
O=C(COC(=O)/C=C/c1ccc([N+](=O)[O-])cc1)NC(c1ccccc1)c1ccccc1	0.28	12	0.9	0.9	0.9	11	·
CCOC(=O)c1c(CSC(=N)N)n(-c2ccccc2)c2cc(Br)c(OC(C)=O)cc12	·	·	·	·	·	·	0.058*
CCc1ccc(C(=O)OCC(=O)c2c(N)n(CC(C)C)c(=O)n(C)c2=O)cc1	-11*	6	1.1	1.1	1.1	-12	0.082
O=S(=O)(Nc1cccc(-c2cn3cccnc3n2)c1)c1ccc(-c2ccccc2)cc1	·	7	0.9	1	0.9	8	0.073
Cc1sc2ncnc(NC3CCN(Cc4ccccc4)CC3)c2c1C	-3.7*	0	1	1	0.9	6	?
O=C1c2ccccc2C(=O)N1CCCCN(C(=O)c1ccco1)c1ccc(Cl)cc1	-3.4*	2	0.9	0.9	0.8	22	0.049*
CN1CCN(c2ccc([N+](=O)[O-])cc2/C=N/NC(=O)c2cccc([N+](=O)[O-])c2)CC1	-2.3*	-1	1.1	1.1	1	-2	0.058*
C=CCSc1nc(C)cc2c1C(=O)OC2	·	5	1.1	1.1	1	-5	·
CCCN1C(=O)/C(=C/c2nc3ccccc3c(=O)[nH]2)c2ccccc21	·	6	1	1	0.8	22	·
CSc1cccc(NC(=S)N(CCCN2CCCC(C)C2)Cc2cccs2)c1 (centres undefined)	-4.4*	8	1	1	1	4	0.058*
O=C(Cc1cccs1)Nc1cccc(-c2nc3cc4ccccc4cc3[nH]2)c1	-0.15	7	1	1	0.8	19	·
N#C/C(=C\c1cccnc1)C(=O)NC1CCCCC1	-5.3*	16	0.9	1	1	5	0.036*
COc1cccc(NC(=O)c2cc([N+](=O)[O-])ccc2NCc2cccnc2)c1	-6.7*	1	1	1.1	0.9	10	0.03*
COc1cccc(C(=O)NN/C(C)=C/C(=O)C(F)(F)C(F)(F)C(F)(F)F)c1	·	-5	1.2	1.3	1	1	·
SMILES	ROMK primary	G6PDH CS	PMI activator	PMI act hi M6P	Diaph act CS	Diaphorase inh	ROMK retest
CCCCNC(=O)/C(C#N)=C/c1cccnc1	-3.3*	5	0.9	1	1	2	0.05*
O=C(Nc1cccnc1Cl)c1noc2c1CCc1ccccc1-2	0.65	7	1	0.9	0.9	10	·
COCCCN1C(=O)C(=O)/C(=C(/O)c2ccc(C)cc2)C1/C=C/c1ccccc1 (centres undefined)	0.022	3	1.3	1	0.8	16	·
Cc1ccc2cc(CN(Cc3ccc4c(c3)OCO4)Cc3nnnn3Cc3ccco3)c(=O)[nH]c2c1C	-4.2*	-53	0.9	0.9	0.8	25	?
Cn1c(=O)c2c(nc(N3CCN(Cc4ccccc4)CC3)n2CCCc2ccccc2)n(C)c1=O	·	12	1	1	1	4	0.058*
Cc1ccc2oc(=O)c3cc(C(=O)N4CCN(C(=O)c5ccco5)CC4)sc3c2c1	·	12	1	1	0.8	19	·
Cc1ccc(NC(=S)N(CCCN2CCCC2)Cc2cccn2Cc2ccc(Cl)cc2)cc1C	-2.8*	3	0.9	0.9	1.2	-16	0.062*
COCCNC(=O)c1ccccc1NC(=O)c1ccccc1SC	3.2*	23	0.7	0.8	1	4	0.084
CC(=O)Nc1ccc(NC(=O)Cn2cnc3c(cnn3C(C)(C)C)c2=O)cc1	0.0017	-19	0.9	0.9	0.9	10	·
CCOC(=O)c1c(C)[nH]c(-c2csc(C)n2)c1C	-0.77	-6	0.9	0.9	0.8	15	·
CC(=O)O[C@]1(C(C)=O)CC[C@H]2[C@@H]3C=C(Cl)C4=CC(=O)CC[C@]4(C)[C@H]3CC[C@@]21C	·	12	1	0.9	0.9	6	0.075
COc1cccc(NC(=O)N2CCN(c3nc(-c4cccc(OC)c4)cs3)CC2)c1	·	·	·	·	·	·	0.068*
COc1ccc(/C=C2\SC(=O)N(CCNC(=O)C3CC(=O)N(c4ccccc4)C3)C2=O)cc1 (centres undefined)	·	5	1.1	1.1	1	1	·
